Data taken from ChEMBL document CHEMBL2029228, “Antimalarial activity of 9a-N substituted 15-membered azalides with improved in vitro and in vivo activity over azithromycin” (J Med Chem, 2012).

How the values were obtained:
HepG2 = test: Cytotoxicity against human HepG2 cells after 24 hrs by MTS assay; format: cell-based; details: HepG2, 24 h
Method in brief: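 HepG2 cells kept in RPMI 1640 with 10% FBS plus antibiotics at 37 °C, 5% CO₂. 50 000 cells per well exposed to 10 two-fold serial dilutions for 24 h. MTS reagent then added for 2 h more, absorbance read at 490 nm, IC50 derived.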

Plasmodium falciparum = test: Antimalarial activity against mefloquine-resistant Plasmodium falciparum TM91C235 assessed as [3H]hypoxanthine incorporation after 48 hrs; format: functional, organism-based
Method in brief: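 Tritiated hypoxanthine incorporation assay (Desjardins method, Milhous modification) with 48 h drug exposure. Uses P. falciparum clone TM91C235 (Southeast Asian, mefloquine-resistant). Compounds 2-fold diluted over 11 concentrations. IC50 derived by nonlinear logistic dose-response fitting, averaged where multiple runs were done.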

SMILES | IC50 (HepG2) [nM] | IC50 (Plasmodium falciparum) [nM]
CC[C@H]1OC(=O)[C@H](C)[C@@H](O[C@H]2C[C@@](C)(OC)[C@@H](O)[C@H](C)O2)[C@H](C)[C@@H](O[C@@H]2O[C@H](C)C[C@H](N(C)C)[C@H]2O)[C@](C)(O)C[C@@H](C)CN(CCCNCCCc2ccccc2)[C@H](C)[C@@H](O)[C@]1(C)O | 40000 | 106
CC[C@H]1OC(=O)[C@H](C)[C@@H](O[C@H]2C[C@@](C)(OC)[C@@H](O)[C@H](C)O2)[C@H](C)[C@@H](O[C@@H]2O[C@H](C)C[C@H](N(C)C)[C@H]2O)[C@](C)(O)C[C@@H](C)CN(CCCNCc2ccc3ccccc3n2)[C@H](C)[C@@H](O)[C@]1(C)O | 28000 | 62
CC[C@H]1OC(=O)[C@H](C)[C@@H](O)[C@H](C)[C@@H](O[C@@H]2O[C@H](C)C[C@H](N(C)C)[C@H]2O)[C@](C)(O)C[C@@H](C)CN(CCCNc2ccnc3ccccc23)[C@H](C)[C@@H](O)[C@]1(C)O | > 50000 | 437
CC[C@H]1OC(=O)[C@H](C)[C@@H](O[C@H]2C[C@@](C)(OC)[C@@H](O)[C@H](C)O2)[C@H](C)[C@@H](O[C@@H]2O[C@H](C)C[C@H](N(C)C)[C@H]2O)[C@](C)(O)C[C@@H](C)CN(CCCNC(=O)Cc2cccc3ccccc23)[C@H](C)[C@@H](O)[C@]1(C)O | – | 62
CC[C@H]1OC(=O)[C@H](C)[C@@H](O)[C@H](C)[C@@H](O[C@@H]2O[C@H](C)C[C@H](N(C)C)[C@H]2O)[C@](C)(O)C[C@@H](C)CN(CCCNC(=O)[C@H](C)c2ccc3cc(OC)ccc3c2)[C@H](C)[C@@H](O)[C@]1(C)O | – | 520
CC[C@H]1OC(=O)[C@H](C)[C@@H](O[C@H]2C[C@@](C)(OC)[C@@H](O)[C@H](C)O2)[C@H](C)[C@@H](O[C@@H]2O[C@H](C)C[C@H](N(C)C)[C@H]2O)[C@](C)(O)C[C@@H](C)CN(CCCNC(=O)CCCCc2ccccc2)[C@H](C)[C@@H](O)[C@]1(C)O | 49000 | 92
CC[C@H]1OC(=O)[C@H](C)[C@@H](O[C@H]2C[C@@](C)(OC)[C@@H](O)[C@H](C)O2)[C@H](C)[C@@H](O[C@@H]2O[C@H](C)C[C@H](N(C)C)[C@H]2O)[C@](C)(O)C[C@@H](C)CN(CCCNc2ncnc3[nH]cnc23)[C@H](C)[C@@H](O)[C@]1(C)O | > 50000 | > 6400
CC[C@H]1OC(=O)[C@H](C)[C@@H](O)[C@H](C)[C@@H](O[C@@H]2O[C@H](C)C[C@H](N(C)C)[C@H]2O)[C@](C)(O)C[C@@H](C)CN(CCCNC(=O)Cc2cccc3ccccc23)[C@H](C)[C@@H](O)[C@]1(C)O | – | 1370
CC[C@H]1OC(=O)[C@H](C)[C@@H](O[C@H]2C[C@@](C)(OC)[C@@H](O)[C@H](C)O2)[C@H](C)[C@@H](O[C@@H]2O[C@H](C)C[C@H](N(C)C)[C@H]2O)[C@](C)(O)C[C@@H](C)CN(CCCNC(=O)CCCc2ccccc2)[C@H](C)[C@@H](O)[C@]1(C)O | > 50000 | 85
CC[C@H]1OC(=O)[C@H](C)[C@@H](O[C@H]2C[C@@](C)(OC)[C@@H](O)[C@H](C)O2)[C@H](C)[C@@H](O[C@@H]2O[C@H](C)C[C@H](N(C)C)[C@H]2O)[C@](C)(O)C[C@@H](C)CN(CCC(=O)NCCc2ccccc2)[C@H](C)[C@@H](O)[C@]1(C)O | > 50000 | 367
CC[C@H]1OC(=O)[C@H](C)[C@@H](O[C@H]2C[C@@](C)(OC)[C@@H](O)[C@H](C)O2)[C@H](C)[C@@H](O[C@@H]2O[C@H](C)C[C@H](N(C)C)[C@H]2O)[C@](C)(O)C[C@@H](C)CN(CCCNCc2cnc3ccccc3c2)[C@H](C)[C@@H](O)[C@]1(C)O | 45000 | 50
CC[C@H]1OC(=O)[C@H](C)[C@@H](O[C@H]2C[C@@](C)(OC)[C@@H](O)[C@H](C)O2)[C@H](C)[C@@H](O[C@@H]2O[C@H](C)C[C@H](N(C)C)[C@H]2O)[C@](C)(O)C[C@@H](C)CN(CCCNc2cc(C)nc3ccc(OC)cc23)[C@H](C)[C@@H](O)[C@]1(C)O | > 50000 | 854
CC[C@H]1OC(=O)[C@H](C)[C@@H](O[C@H]2C[C@@](C)(OC)[C@@H](O)[C@H](C)O2)[C@H](C)[C@@H](O[C@@H]2O[C@H](C)C[C@H](N(C)C)[C@H]2O)[C@](C)(O)C[C@@H](C)CN(CCCNCc2cccc3ccccc23)[C@H](C)[C@@H](O)[C@]1(C)O | 10000 | 25
CC[C@H]1OC(=O)[C@H](C)[C@@H](O)[C@H](C)[C@@H](O[C@@H]2O[C@H](C)C[C@H](N(C)C)[C@H]2O)[C@](C)(O)C[C@@H](C)CN(CCCNCc2ccc3ccccc3n2)[C@H](C)[C@@H](O)[C@]1(C)O | – | 164
CC[C@H]1OC(=O)[C@H](C)[C@@H](O)[C@H](C)[C@@H](O[C@@H]2O[C@H](C)C[C@H](N(C)C)[C@H]2O)[C@](C)(O)C[C@@H](C)CN(CCCNCc2cnc3ccccc3c2)[C@H](C)[C@@H](O)[C@]1(C)O | – | 201
CC[C@H]1OC(=O)[C@H](C)[C@@H](O)[C@H](C)[C@@H](O[C@@H]2O[C@H](C)C[C@H](N(C)C)[C@H]2O)[C@](C)(O)C[C@@H](C)CN(CCCNCc2cccnc2)[C@H](C)[C@@H](O)[C@]1(C)O | > 50000 | 2510

SMILES | IC50 (HepG2) [nM] | IC50 (Plasmodium falciparum) [nM]
CC[C@H]1OC(=O)[C@H](C)[C@@H](O[C@H]2C[C@@](C)(OC)[C@@H](O)[C@H](C)O2)[C@H](C)[C@@H](O[C@@H]2O[C@H](C)C[C@H](N(C)C)[C@H]2O)[C@](C)(O)C[C@@H](C)CN(CCCNCc2ccncc2)[C@H](C)[C@@H](O)[C@]1(C)O | > 50000 | 568
CC[C@H]1OC(=O)[C@H](C)[C@@H](O)[C@H](C)[C@@H](O[C@@H]2O[C@H](C)C[C@H](N(C)C)[C@H]2O)[C@](C)(O)C[C@@H](C)CN(CCCNCc2ccncc2)[C@H](C)[C@@H](O)[C@]1(C)O | > 50000 | 3890
CC[C@H]1OC(=O)[C@H](C)[C@@H](O[C@H]2C[C@@](C)(OC)[C@@H](O)[C@H](C)O2)[C@H](C)[C@@H](O[C@@H]2O[C@H](C)C[C@H](N(C)C)[C@H]2O)[C@](C)(O)C[C@@H](C)CN(CCCNC(=O)Cc2ccc3ccccc3c2)[C@H](C)[C@@H](O)[C@]1(C)O | 40000 | 79
CC[C@H]1OC(=O)[C@H](C)[C@@H](O[C@H]2C[C@@](C)(OC)[C@@H](O)[C@H](C)O2)[C@H](C)[C@@H](O[C@@H]2O[C@H](C)C[C@H](N(C)C)[C@H]2O)[C@](C)(O)C[C@@H](C)CN(CCCNCc2ccccn2)[C@H](C)[C@@H](O)[C@]1(C)O | – | 1480
CC[C@H]1OC(=O)[C@H](C)[C@@H](O)[C@H](C)[C@@H](O[C@@H]2O[C@H](C)C[C@H](N(C)C)[C@H]2O)[C@](C)(O)C[C@@H](C)CN(CCCNCc2ccnc3ccccc23)[C@H](C)[C@@H](O)[C@]1(C)O | > 50000 | 264
CC[C@H]1OC(=O)[C@H](C)[C@@H](O)[C@H](C)[C@@H](O[C@@H]2O[C@H](C)C[C@H](N(C)C)[C@H]2O)[C@](C)(O)C[C@@H](C)CN(CCCNc2ccnc3cc(Cl)ccc23)[C@H](C)[C@@H](O)[C@]1(C)O | 35000 | 13
CC[C@H]1OC(=O)[C@H](C)[C@@H](O[C@H]2C[C@@](C)(OC)[C@@H](O)[C@H](C)O2)[C@H](C)[C@@H](O[C@@H]2O[C@H](C)C[C@H](N(C)C)[C@H]2O)[C@](C)(O)C[C@@H](C)CN(CCC(=O)NCc2cccc3ccccc23)[C@H](C)[C@@H](O)[C@]1(C)O | 49000 | 79
CC[C@H]1OC(=O)[C@H](C)[C@@H](O[C@H]2C[C@@](C)(OC)[C@@H](O)[C@H](C)O2)[C@H](C)[C@@H](O[C@@H]2O[C@H](C)C[C@H](N(C)C)[C@H]2O)[C@](C)(O)C[C@@H](C)CN(CCCNC(=O)Cc2ccccc2)[C@H](C)[C@@H](O)[C@]1(C)O | > 50000 | 233
CC[C@H]1OC(=O)[C@H](C)[C@@H](O)[C@H](C)[C@@H](O)[C@](C)(O)C[C@@H](C)CN(CCCNCc2ccc3ccccc3n2)[C@H](C)[C@@H](O)[C@]1(C)O | > 50000 | 1970
CC[C@H]1OC(=O)[C@H](C)[C@@H](O[C@H]2C[C@@](C)(OC)[C@@H](O)[C@H](C)O2)[C@H](C)[C@@H](O[C@@H]2O[C@H](C)C[C@H](N(C)C)[C@H]2O)[C@](C)(O)C[C@@H](C)CN(CCCNC(=O)[C@H](C)c2ccc3cc(OC)ccc3c2)[C@H](C)[C@@H](O)[C@]1(C)O | 20000 | 58
CC[C@H]1OC(=O)[C@H](C)[C@@H](O[C@H]2C[C@@](C)(OC)[C@@H](O)[C@H](C)O2)[C@H](C)[C@@H](O[C@@H]2O[C@H](C)C[C@H](N(C)C)[C@H]2O)[C@](C)(O)C[C@@H](C)CN(CCCNC(=O)c2ocnc2C)[C@H](C)[C@@H](O)[C@]1(C)O | – | 878
CC[C@H]1OC(=O)[C@H](C)[C@@H](O[C@H]2C[C@@](C)(OC)[C@@H](O)[C@H](C)O2)[C@H](C)[C@@H](O[C@@H]2O[C@H](C)C[C@H](N(C)C)[C@H]2O)[C@](C)(O)C[C@@H](C)CN(CCCNCc2ccccc2)[C@H](C)[C@@H](O)[C@]1(C)O | > 50000 | 104
CC[C@H]1OC(=O)[C@H](C)[C@@H](O)[C@H](C)[C@@H](O)[C@](C)(O)C[C@@H](C)CN(CCCNC(=O)c2ocnc2C)[C@H](C)[C@@H](O)[C@]1(C)O | – | > 21300
CC[C@H]1OC(=O)[C@H](C)[C@@H](O)[C@H](C)[C@@H](O[C@@H]2O[C@H](C)C[C@H](N(C)C)[C@H]2O)[C@](C)(O)C[C@@H](C)CN(CCCNCc2cccc3ccccc23)[C@H](C)[C@@H](O)[C@]1(C)O | 38000 | 55
CC[C@H]1OC(=O)[C@H](C)[C@@H](O[C@H]2C[C@@](C)(OC)[C@@H](O)[C@H](C)O2)[C@H](C)[C@@H](O[C@@H]2O[C@H](C)C[C@H](N(C)C)[C@H]2O)[C@](C)(O)C[C@@H](C)CN(CCC(=O)NCCCc2ccccc2)[C@H](C)[C@@H](O)[C@]1(C)O | 40000 | 89
